The source made the active and inactive calls. The rule behind the calls is not given here.

In assay [1] the target is T1, Sialidase (Clostridium perfringens) (UniProt P10481).
T1 sequence (whole entry): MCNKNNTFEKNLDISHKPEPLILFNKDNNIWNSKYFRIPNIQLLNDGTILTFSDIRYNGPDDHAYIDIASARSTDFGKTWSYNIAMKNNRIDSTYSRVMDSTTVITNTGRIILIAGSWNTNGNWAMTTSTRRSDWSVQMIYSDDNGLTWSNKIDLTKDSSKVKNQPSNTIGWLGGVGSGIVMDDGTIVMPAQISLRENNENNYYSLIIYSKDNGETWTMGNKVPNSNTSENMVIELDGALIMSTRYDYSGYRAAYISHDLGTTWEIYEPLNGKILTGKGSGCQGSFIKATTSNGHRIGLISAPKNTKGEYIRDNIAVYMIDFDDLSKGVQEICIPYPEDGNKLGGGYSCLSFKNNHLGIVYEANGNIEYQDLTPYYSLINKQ
The experiment in a line: (§1) Inhibition of Clostridium perfringens neuraminidase assessed as inhibition of 4-MU-NANA hydrolysis after 10 mins by spectrofluorimetry. In outline: (§2)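 Enzyme at 0.05 U/mL in 0.04 M sodium acetate pH 5.0 with compound (DMSO stock diluted in buffer) and 4-MU-NANA (1 mM stock); 10 min at 37 °C. Stopped with 0.1 M glycine–NaOH pH 10.4; 4-methylumbelliferone read at ex 360/em 440 nm. IC50 from regression, mean ± SD of three replicates.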

The target in assay [2] is T2, Sialidase (Clostridium perfringens, UniProt P10481).
T2 sequence (P10481 whole entry): T1 sequence (whole entry)
The description is as §1. A digest of the protocol:
as §2

Assay [3] concerns the target Sialidase (Vibrio cholerae serotype O1 (strain ATCC 39315 / El Tor Inaba N16961), UniProt P0C6E9). The experiment in a line: Inhibition of Vibrio cholerae neuraminidase assessed as inhibition of 4-MU-NANA hydrolysis after 30 mins by spectrofluorimetry. In outline:
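V. cholerae enzyme (8.3 U) with compound in 50 mM MES, 6 mM CaCl2, pH 5.6, pre-incubated 30 min at 37 °C with shaking. 4-MU-NANA added at 25 µM final, 30 min at 37 °C, then quenched with 0.25 M glycine pH 10.0. Read at ex 360/em 440 nm, blank-corrected, expressed as % of no-inhibitor control, at least triplicate.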

Assay [4] addresses T2, Sialidase. The assay is described as follows: Noncompetitive inhibition of Clostridium perfringens neuraminidase. A digest of the protocol: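 Kinetics run in acetate-buffer 4-MU-NANA fluorometric assay without stop solution, product read immediately at ex 360/em 440 nm across substrate and inhibitor concentrations. Mode assigned from Lineweaver–Burk and Dixon plots; Ki from x-axis intersection of lines.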

The target of assay [5] is T1, Sialidase (Clostridium perfringens). The assay is described as follows: Reversible inhibition of Clostridium perfringens neuraminidase at 10 times IC50 pre-incubated for 15 mins by spectrofluorimetry. In outline:
(§3)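 Reversibility by jump dilution: enzyme pre-incubated 15 min with compound at 100-fold assay enzyme level (0.125 U/mL), then diluted 1/100 into acetate buffer with substrate. Progress curves of fluorescence over 30 min compared with enzyme pre-incubated and diluted without compound.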

Assay [6] has the same target. The assay is described as follows: Reversible inhibition of Clostridium perfringens neuraminidase at 0.1 times IC50 pre-incubated for 15 mins by spectrofluorimetry. In outline:
as §3

For assay [7] the target is unchanged. The assay is described as follows: Inhibition of Clostridium perfringens neuraminidase at 10 times IC50 by spectrofluorimetry. In outline:
as §3

The target is the same in assay [8]. The assay is described as follows: Inhibition of Clostridium perfringens neuraminidase at 0.1 times IC50 by spectrofluorimetry. A digest of the protocol:
as §3

Assay [9] shares this target. The assay is described as follows: Noncompetitive inhibition of Clostridium perfringens neuraminidase by Lineweaver-Burke plot analysis.
The target is the same in assay [10]. The assay is described as follows: Noncompetitive inhibition of Clostridium perfringens neuraminidase by Dixon plot analysis. A digest of the protocol: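 Dixon plots of 1/v against [I] at each substrate concentration, rates from unquenched fluorometric 4-MU-NANA hydrolysis (ex 360/em 440 nm); Ki read from the x-axis value where lines intersect.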
For assay [11], the system named is Vibrio cholerae. The experiment in a line: Antibacterial activity against Vibrio cholerae 16961 at 3 to 10 ug/ml after 24 hrs. Type of assay: functional, organism-based.
Assay [12] deals with Vibrio cholerae. The assay is described as follows: Antibacterial activity against Vibrio cholerae 16961 infected in human HeLa cells assessed as inhibition of bacterial adherence to host cell at 3 to 10 ug/ml pre-incubated for 1 hr before infection measured after 30 mins of infection by Giemsa staining. It is filed as functional, organism-based.

Sialidase (Vibrio cholerae serotype O1 (strain ATCC 39315 / El Tor Inaba N16961), UniProt P0C6E9), sequence (P0C6E9 whole entry, one chain of several): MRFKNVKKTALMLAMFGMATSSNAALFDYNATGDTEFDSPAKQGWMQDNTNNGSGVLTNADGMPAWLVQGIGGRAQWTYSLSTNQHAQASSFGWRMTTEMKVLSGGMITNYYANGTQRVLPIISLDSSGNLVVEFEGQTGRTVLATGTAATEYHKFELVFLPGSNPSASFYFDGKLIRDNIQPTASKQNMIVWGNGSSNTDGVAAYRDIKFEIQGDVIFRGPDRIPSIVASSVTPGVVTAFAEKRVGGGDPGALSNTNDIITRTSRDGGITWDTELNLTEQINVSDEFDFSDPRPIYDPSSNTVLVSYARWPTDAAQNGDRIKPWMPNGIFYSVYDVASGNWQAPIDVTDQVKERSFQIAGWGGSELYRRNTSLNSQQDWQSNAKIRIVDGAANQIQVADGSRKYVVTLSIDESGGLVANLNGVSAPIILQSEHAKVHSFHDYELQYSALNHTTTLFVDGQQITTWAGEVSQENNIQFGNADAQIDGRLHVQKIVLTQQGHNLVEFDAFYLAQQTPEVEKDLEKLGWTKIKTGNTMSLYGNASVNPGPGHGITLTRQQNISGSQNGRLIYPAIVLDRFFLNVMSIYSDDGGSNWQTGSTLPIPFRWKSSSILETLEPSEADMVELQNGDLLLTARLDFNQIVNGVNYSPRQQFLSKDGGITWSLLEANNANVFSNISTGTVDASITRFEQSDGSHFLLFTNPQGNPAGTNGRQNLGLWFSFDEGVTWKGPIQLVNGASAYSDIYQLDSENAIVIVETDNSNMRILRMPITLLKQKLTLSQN

The term IC50 denotes the point on the concentration scale where inhibition reaches its midpoint. The term Ki denotes a dissociation constant, usually derived from enzyme kinetics or from competition with a known ligand. Broadly, the inhibition is how much of the control response was suppressed. Consider `CC(C)=CCc1cc2c(cc1O)OC[C@H]1c3ccc(O)cc3O[C@@H]21` [CALOPOCARPIN], for which the Activity result in [1] was “Dose-dependent effect”. The IC50 on Sialidase [2] came out at 1570 nM; at Sialidase [3], 7550 nM. This compound returned a Ki on Sialidase [4] of 2090 nM. Moreover, the inhibition entry in assay [5], in assay [6], in [9] and in [10] was “Active” throughout. The inhibition in assay [7] worked out at 91%; in [8], 9%. Further, the outcome with Vibrio cholerae [11] was inactive. In addition, the outcome in the assay with Vibrio cholerae [12] was Active.

These data come from ChEMBL document CHEMBL1157932, “Prenylated pterocarpans as bacterial neuraminidase inhibitors” (Bioorg Med Chem, 2010).
